Source: ChEMBL document CHEMBL1806466, “2-Amino-4-methyl-5-phenylethyl substituted-7-N-benzyl-pyrrolo[2,3-d]pyrimidines as novel antitumor antimitotic agents that also reverse tumor resistance” (Bioorg Med Chem, 2011)
Activity calls are given as the source filed them. The rule behind the calls is not given here.

What was measured:
MCF7 [1] = experiment: Cytotoxic activity against drug-sensitive Pgp-, MRP1-deficient human MCF7 cells after 48 hrs by sulforhodamine B assay; conditions: MCF7, 48 h
NCI/ADR = experiment: Reversal of Pgp-mediated multidrug resistance in human NCI/ADR cells assessed as enhancement of cytotoxicity of vinblastine after 48 hrs by sulforhodamine B assay; format: cell-based
Summary of the method: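 NCI/ADR cells plated at ~15% confluency and allowed 24 h to attach. […] Survival by SRB binding, each value the mean of three wells, with ethanol solvent controls. Pgp Antagonism Score = % survival without vinblastine / % survival with vinblastine.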

HOP-92 = experiment: Antitumor activity against human HOP92 cells after 48 hrs by sulforhodamine B assay; format: functional; conditions: HOP-92, 48 h
Summary of the method: (§1)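 NCI-60 screen, adherent lines: grown in RPMI 1640 with 5% FBS and 2 mM L-glutamine. Seeded at 5,000–40,000 cells/well by doubling time and preincubated 24 h at 37 °C, 5% CO2, with time-zero plates TCA-fixed. Five concentrations (10-fold or half-log) given for 48 h. Fixed with cold TCA (10% final), then SRB-stained and read at A515. GI50 is 50% reduction of net protein increase versus control.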

NCI/ADR-RES = experiment: Antitumor activity against human NCI/ADR-RES cells after 48 hrs by sulforhodamine B assay; format: functional
Summary of the method: as §1

NCI-H460 = experiment: Antitumor activity against human NCI-H460 cells after 48 hrs by sulforhodamine B assay; format: functional; conditions: NCI-H460, 48 h
Summary of the method: as §1

[2] = Cytotoxic activity against drug-resistant […]-deficient human NCI/ADR cells expressing Pgp after 48 hrs by sulforhodamine B assay; format: functional, cell-based; conditions: NCI/ADR-RES
Summary of the method: (§2)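 Cells plated at ~15% confluency and allowed 24 h to attach, then exposed to varying test concentrations for 48 h. Survival by SRB binding, reported as % decrease in binding versus ethanol solvent controls, mean of three wells. For NCI/ADR, exposure with 0 or 50 nM vinblastine; for MCF-7/VP, with 0 or 1 nM vincristine.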

COLO 205 = experiment: Antitumor activity against human COLO205 cells after 48 hrs by sulforhodamine B assay; format: functional; conditions: COLO 205, 48 h
Summary of the method: as §1

KM12 = experiment: Antitumor activity against human KM12 cells after 48 hrs by sulforhodamine B assay; format: functional; conditions: KM12, 48 h
Summary of the method: as §1

MOLT-4 = experiment: Antitumor activity against human MOLT4 cells after 48 hrs by sulforhodamine B assay; format: functional; conditions: MOLT-4, 48 h
Summary of the method: (§3)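 NCI-60 screen, suspension lines: grown in RPMI 1640 with 5% FBS and 2 mM L-glutamine. Seeded at 5,000–40,000 cells/well and preincubated 24 h at 37 °C, 5% CO2, with time-zero plates fixed. Five concentrations (10-fold or half-log) given for 48 h. Settled cells fixed with 80% TCA (16% final), then SRB-stained and read at 515 nm. GI50 is from the net growth relative to time zero and control.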

SF-539 = experiment: Antitumor activity against human SF539 cells after 48 hrs by sulforhodamine B assay; format: functional; conditions: SF-539, 48 h
Summary of the method: as §1

ACHN = experiment: Antitumor activity against human ACHN cells after 48 hrs by sulforhodamine B assay; format: functional
Summary of the method: as §1

SR = experiment: Antitumor activity against human SR cells after 48 hrs by sulforhodamine B assay; format: functional
Summary of the method: as §3

K562 = experiment: Antitumor activity against human K562 cells after 48 hrs by sulforhodamine B assay; format: functional; conditions: K562, 48 h
Summary of the method: as §3

HCT-116 = experiment: Antitumor activity against human HCT116 cells after 48 hrs by sulforhodamine B assay; format: functional; conditions: HCT-116, 48 h
Summary of the method: as §1

[3] = Cytotoxic activity against Pgp-deficient human MCF7/VP cells expressing MRP1 after 48 hrs by sulforhodamine B assay; format: functional, cell-based
Summary of the method: as §2

SK-MEL-2 = experiment: Antitumor activity against human SK-MEL-2 cells after 48 hrs by sulforhodamine B assay; format: functional; conditions: SK-MEL-2, 48 h
Summary of the method: as §1

CAKI-1 = experiment: Antitumor activity against human Caki1 cells after 48 hrs by sulforhodamine B assay; format: functional; conditions: CAKI-1, 48 h
Summary of the method: as §1

NCI-H322M = experiment: Antitumor activity against human NCI-H322M cells after 48 hrs by sulforhodamine B assay; format: functional
Summary of the method: as §1

MCF7 [4] = experiment: Antitumor activity against human MCF7 cells after 48 hrs by sulforhodamine B assay; format: functional; conditions: MCF7, 48 h
Summary of the method: as §1

Hs-578T = experiment: Antitumor activity against human Hs578T cells after 48 hrs by sulforhodamine B assay; format: functional
Summary of the method: as §1

UACC-257 = experiment: Antitumor activity against human UACC257 cells after 48 hrs by sulforhodamine B assay; format: functional; conditions: UACC-257, 48 h
Summary of the method: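 NCI-60 panel lines grown in RPMI 1640 with 5% FBS and 2 mM L-glutamine. Cells plated at 5,000–40,000/well by doubling time, given 24 h before drug, then exposed to five concentrations for 48 h at 37 °C. Time-zero plates fixed with TCA. Cells fixed with TCA, stained with 0.4% SRB, read at 515 nm. GI50 = 50% reduction in net protein increase versus control.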

MDA-MB-468 = experiment: Antitumor activity against human MDA-MB-468 cells after 48 hrs by sulforhodamine B assay; format: functional; conditions: MDA-MB-468, 48 h
Summary of the method: as §1

NCI-H226 = experiment: Antitumor activity against human NCI-H226 cells after 48 hrs by sulforhodamine B assay; format: functional; conditions: NCI-H226, 48 h
Summary of the method: as §1

SW-620 = experiment: Antitumor activity against human SW620 cells after 48 hrs by sulforhodamine B assay; format: functional; conditions: SW-620, 48 h
Summary of the method: as §1

EKVX = experiment: Antitumor activity against human EKVX cells after 48 hrs by sulforhodamine B assay; format: functional
Summary of the method: as §1

SK-MEL-28 = experiment: Antitumor activity against human SK-MEL-28 cells after 48 hrs by sulforhodamine B assay; format: functional; conditions: SK-MEL-28, 48 h
Summary of the method: as §1

A498 = experiment: Antitumor activity against human A498 cells after 48 hrs by sulforhodamine B assay; format: functional; conditions: A498, 48 h
Summary of the method: as §1

NCI-H522 = experiment: Antitumor activity against human NCI-H522 cells after 48 hrs by sulforhodamine B assay; format: functional; conditions: NCI-H522, 48 h
Summary of the method: as §1

[5] = molecular target: Multidrug resistance-associated protein 1 (Homo sapiens, UniProt P33527); experiment: Reversal of MRP1-mediated multidrug resistance in human MCF7/VP cells assessed as enhancement of cytotoxicity of vincristine after 48 hrs by sulforhodamine B assay; format: cell-based
Sequence of Multidrug resistance-associated protein 1 (P33527 whole entry): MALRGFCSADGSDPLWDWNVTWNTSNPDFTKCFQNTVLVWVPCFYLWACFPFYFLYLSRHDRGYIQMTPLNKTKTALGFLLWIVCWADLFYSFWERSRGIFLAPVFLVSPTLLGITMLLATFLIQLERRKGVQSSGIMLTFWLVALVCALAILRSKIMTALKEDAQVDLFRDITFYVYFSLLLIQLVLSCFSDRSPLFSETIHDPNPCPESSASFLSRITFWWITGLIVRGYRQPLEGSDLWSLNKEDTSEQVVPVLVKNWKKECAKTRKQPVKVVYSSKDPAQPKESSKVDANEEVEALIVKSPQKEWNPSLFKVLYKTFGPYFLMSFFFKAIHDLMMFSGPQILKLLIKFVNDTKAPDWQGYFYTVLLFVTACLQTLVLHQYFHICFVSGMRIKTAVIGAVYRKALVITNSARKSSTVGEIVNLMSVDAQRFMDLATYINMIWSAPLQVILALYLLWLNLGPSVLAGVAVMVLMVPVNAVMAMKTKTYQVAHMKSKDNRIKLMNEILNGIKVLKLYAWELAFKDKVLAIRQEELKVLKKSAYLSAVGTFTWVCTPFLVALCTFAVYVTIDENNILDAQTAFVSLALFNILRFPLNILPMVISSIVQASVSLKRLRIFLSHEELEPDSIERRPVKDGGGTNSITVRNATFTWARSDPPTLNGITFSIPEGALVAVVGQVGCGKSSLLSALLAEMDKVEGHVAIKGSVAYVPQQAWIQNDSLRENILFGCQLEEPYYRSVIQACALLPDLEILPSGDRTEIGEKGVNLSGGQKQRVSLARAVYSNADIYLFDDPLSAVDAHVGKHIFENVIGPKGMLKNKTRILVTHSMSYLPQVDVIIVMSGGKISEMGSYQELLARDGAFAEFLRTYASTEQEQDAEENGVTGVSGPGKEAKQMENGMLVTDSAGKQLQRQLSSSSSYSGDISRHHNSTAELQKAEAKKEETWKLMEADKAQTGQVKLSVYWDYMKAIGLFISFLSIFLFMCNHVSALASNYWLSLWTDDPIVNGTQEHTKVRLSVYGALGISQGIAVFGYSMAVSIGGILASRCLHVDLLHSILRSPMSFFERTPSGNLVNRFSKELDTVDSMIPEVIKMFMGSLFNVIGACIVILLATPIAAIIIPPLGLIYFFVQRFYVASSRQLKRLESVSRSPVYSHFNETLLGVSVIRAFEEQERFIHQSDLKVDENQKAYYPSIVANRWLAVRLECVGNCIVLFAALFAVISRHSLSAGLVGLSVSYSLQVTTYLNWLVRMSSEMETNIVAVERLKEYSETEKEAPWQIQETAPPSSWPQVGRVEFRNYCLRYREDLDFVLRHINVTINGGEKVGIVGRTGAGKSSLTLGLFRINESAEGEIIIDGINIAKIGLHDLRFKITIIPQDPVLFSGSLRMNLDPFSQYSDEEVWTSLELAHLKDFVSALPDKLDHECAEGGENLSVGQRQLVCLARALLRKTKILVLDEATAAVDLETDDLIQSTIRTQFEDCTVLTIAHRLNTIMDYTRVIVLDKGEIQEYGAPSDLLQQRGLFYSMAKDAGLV
Summary of the method: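 MCF-7/VP cells plated at ~15% confluency and allowed 24 h to attach. […] Survival by SRB binding. MRP1 Antagonism Score = % survival without vincristine / % survival with vincristine.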

HOP-62 = experiment: Antitumor activity against human HOP62 cells after 48 hrs by sulforhodamine B assay; format: functional; conditions: HOP-62, 48 h
Summary of the method: as §1

Bos taurus = species on record: Bos taurus; experiment: Effect on bovine brain microtubule depolymerization assessed as decrease in absorbance at wavelength 340 nm after 15 mins
Summary of the method: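 Bovine brain tubulin purified by three assembly/disassembly cycles followed by ion exchange. Tubulin at 2.5 mg/mL […] in 1 M glutamate, pH 6.6, with 4% DMSO, preincubated with compound at 0 °C for 15 min. 0.5 mM GTP then added and samples warmed to 37 °C. A340 monitored about 60 min.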

SK-MEL-5 = experiment: Antitumor activity against human SK-MEL-5 cells after 48 hrs by sulforhodamine B assay; format: functional; conditions: SK-MEL-5, 48 h
Summary of the method: as §1

OVCAR-8 = experiment: Antitumor activity against human OVCAR8 cells after 48 hrs by sulforhodamine B assay; format: functional; conditions: OVCAR-8, 48 h
Summary of the method: as §1

## COc1cc(CCc2cn(Cc3ccccc3)c3nc(N)nc(C)c23)c(OC)c(OC)c1OC
MCF7 [1]
  IC50: 24 µM
NCI/ADR
  Activity: Active
HOP-92
  GI50: 1.39 µM
NCI/ADR-RES
  GI50: 2.02 µM
NCI-H460
  GI50: 2.81 µM
[2]
  IC50: 7 µM
COLO 205
  GI50: 2.8 µM
KM12
  GI50: 3.33 µM
MOLT-4
  GI50: 3.96 µM
SF-539
  GI50: 1.86 µM
ACHN
  GI50: 9.36 µM
SR
  GI50: 2.35 µM
K562
  GI50: 2.48 µM
HCT-116
  GI50: 3.68 µM
[3]
  IC50: 9 µM
SK-MEL-2
  GI50: 5.09 µM
CAKI-1
  GI50: 2.5 µM
NCI-H322M
  GI50: 6.92 µM
MCF7 [4]
  GI50: 1.05 µM
Hs-578T
  GI50: 2.46 µM
UACC-257
  GI50: 10.4 µM
MDA-MB-468
  GI50: 2.82 µM
NCI-H226
  GI50: 4.27 µM
SW-620
  GI50: 3.19 µM
EKVX
  GI50: 7.73 µM
SK-MEL-28
  GI50: 4.05 µM
A498
  GI50: 2.25 µM
NCI-H522
  GI50: 6.05 µM
[5]
  Activity: Not Active
HOP-62
  GI50: 3.96 µM
Bos taurus
  Activity: Active
SK-MEL-5
  GI50: 1.46 µM
OVCAR-8
  GI50: 4.71 µM
